Usually Ki stands for a dissociation constant, usually derived from enzyme kinetics or from competition with a known ligand. High values mean lower affinity, low ones higher affinity.

Ki data for 27 molecules are collected here from ChEMBL document CHEMBL3351966, “Structural manipulation on the catecholic fragment of dopamine D(1) receptor agonist 1-phenyl-N-methyl-benzazepines” (Eur J Med Chem, 2014).

For assay [1], the target named is 5-hydroxytryptamine receptor 2A (Homo sapiens, UniProt P28223). In words: Displacement of [3H]ketanserin from human 5HT2A receptor expressed in HEK293 cell membranes by liquid scintillation counting based competition binding assay. A digest of the protocol:
(§1)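 Competition binding on membranes from stably transfected cell lines ([…]), clones selected with G418. Buffer 50 mM Tris, 4 mM MgCl₂, pH 7.4 with 0.7 nM radioligand and increasing compound concentrations. Duplicate tubes incubated at 30 °C for 50 min, then rapid filtration through GF/B filters and cold-buffer wash. Compounds from 10^-1 M DMSO stock. Ki as mean of three to five experiments, racemates.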
A general note: Loss of bound radioactivity is the signal in a displacement assay; it reports binding, not function.

Another assay addresses D(1A) dopamine receptor (Homo sapiens, UniProt P21728). The experiment in a line: Displacement of [3H]SCH23390 from human dopamine D1 receptor expressed in HEK293 cell membranes by liquid scintillation counting based competition binding assay. A digest of the protocol:
as §1

Assay [2] addresses T1, 5-hydroxytryptamine receptor 1A (Rattus norvegicus, UniProt P19327).
T1 sequence (P19327 whole entry): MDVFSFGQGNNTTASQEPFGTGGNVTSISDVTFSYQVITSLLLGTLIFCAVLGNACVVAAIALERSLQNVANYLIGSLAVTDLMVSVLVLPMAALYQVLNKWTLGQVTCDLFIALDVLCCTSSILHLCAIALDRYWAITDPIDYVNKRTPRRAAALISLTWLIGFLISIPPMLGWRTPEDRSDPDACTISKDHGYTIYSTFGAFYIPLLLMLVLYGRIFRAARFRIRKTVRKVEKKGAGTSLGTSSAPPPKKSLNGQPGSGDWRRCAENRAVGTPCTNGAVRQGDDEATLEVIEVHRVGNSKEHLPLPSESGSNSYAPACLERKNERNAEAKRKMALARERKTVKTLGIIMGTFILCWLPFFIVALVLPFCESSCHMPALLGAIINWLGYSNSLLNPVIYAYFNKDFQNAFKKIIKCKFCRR
The experiment in a line: Displacement of [3H]8-OH-DPAT from rat 5HT1A receptor expressed in CHO cell membranes by liquid scintillation counting based competition binding assay. A digest of the protocol: as §1

The target in the next assay is D(3) dopamine receptor (Homo sapiens, UniProt P35462). The experiment in a line: Displacement of [3H]spiperone from human dopamine D3 receptor expressed in HEK293 cell membranes by liquid scintillation counting based competition binding assay. A digest of the protocol:
as §1

The next assay has as its target D(2) dopamine receptor (Homo sapiens, UniProt P14416). The experiment in a line: Displacement of [3H]spiperone from human dopamine D2 receptor expressed in HEK293 cell membranes by liquid scintillation counting based competition binding assay. A digest of the protocol:
as §1

Sequence of D(1A) dopamine receptor (P21728 whole entry): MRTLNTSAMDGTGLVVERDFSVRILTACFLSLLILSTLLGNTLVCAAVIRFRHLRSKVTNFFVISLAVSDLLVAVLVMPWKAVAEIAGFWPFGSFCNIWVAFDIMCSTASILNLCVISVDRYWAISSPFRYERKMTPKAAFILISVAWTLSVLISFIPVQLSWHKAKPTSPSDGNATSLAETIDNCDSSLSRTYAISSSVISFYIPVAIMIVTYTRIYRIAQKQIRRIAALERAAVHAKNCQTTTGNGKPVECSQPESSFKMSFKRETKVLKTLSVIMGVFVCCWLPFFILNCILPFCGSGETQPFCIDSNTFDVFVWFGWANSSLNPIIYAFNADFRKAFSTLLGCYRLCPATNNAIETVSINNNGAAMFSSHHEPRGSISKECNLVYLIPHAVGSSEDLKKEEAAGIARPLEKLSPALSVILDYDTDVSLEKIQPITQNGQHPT
Sequence of D(2) dopamine receptor (P14416 whole entry): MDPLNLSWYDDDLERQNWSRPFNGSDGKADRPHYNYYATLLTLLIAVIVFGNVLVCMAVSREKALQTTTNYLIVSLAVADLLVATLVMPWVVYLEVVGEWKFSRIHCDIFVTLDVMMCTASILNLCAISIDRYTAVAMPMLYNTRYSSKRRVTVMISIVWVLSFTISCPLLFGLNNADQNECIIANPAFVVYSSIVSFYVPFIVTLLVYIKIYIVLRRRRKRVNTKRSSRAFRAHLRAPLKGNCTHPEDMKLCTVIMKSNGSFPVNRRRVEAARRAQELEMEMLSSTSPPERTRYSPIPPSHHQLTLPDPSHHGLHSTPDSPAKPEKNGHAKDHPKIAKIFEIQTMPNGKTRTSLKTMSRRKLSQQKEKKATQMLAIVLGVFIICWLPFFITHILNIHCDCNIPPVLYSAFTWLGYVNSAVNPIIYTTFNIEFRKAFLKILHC
Sequence of 5-hydroxytryptamine receptor 2A (P28223 whole entry): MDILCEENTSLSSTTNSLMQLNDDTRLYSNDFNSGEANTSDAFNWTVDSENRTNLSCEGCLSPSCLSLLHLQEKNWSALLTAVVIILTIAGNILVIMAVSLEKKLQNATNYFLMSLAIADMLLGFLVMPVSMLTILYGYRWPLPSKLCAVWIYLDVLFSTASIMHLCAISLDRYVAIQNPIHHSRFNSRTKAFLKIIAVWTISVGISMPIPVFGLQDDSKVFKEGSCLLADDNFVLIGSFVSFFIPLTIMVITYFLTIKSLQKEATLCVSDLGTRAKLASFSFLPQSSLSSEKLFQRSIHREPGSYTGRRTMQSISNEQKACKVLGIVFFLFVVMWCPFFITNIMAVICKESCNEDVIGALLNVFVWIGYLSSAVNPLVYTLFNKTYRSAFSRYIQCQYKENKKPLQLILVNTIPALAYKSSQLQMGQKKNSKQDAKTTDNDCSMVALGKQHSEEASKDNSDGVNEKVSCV
Sequence of D(3) dopamine receptor (P35462 whole entry): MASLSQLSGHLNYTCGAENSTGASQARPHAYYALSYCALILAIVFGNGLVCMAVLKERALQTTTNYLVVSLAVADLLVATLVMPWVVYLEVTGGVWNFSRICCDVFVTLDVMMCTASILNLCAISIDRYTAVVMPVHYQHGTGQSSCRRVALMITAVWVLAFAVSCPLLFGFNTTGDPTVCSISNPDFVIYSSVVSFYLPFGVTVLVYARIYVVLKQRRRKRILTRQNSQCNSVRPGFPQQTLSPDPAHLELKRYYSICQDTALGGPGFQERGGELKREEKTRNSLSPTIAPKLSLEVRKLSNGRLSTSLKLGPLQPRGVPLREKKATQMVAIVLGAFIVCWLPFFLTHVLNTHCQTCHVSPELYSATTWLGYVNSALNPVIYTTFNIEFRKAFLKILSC

For the molecule `CN1CCc2ccc(O)cc2C(c2ccccc2)C1` (racemic), the Ki is 133 nM in assay [1]; 207 nM on D(1A) dopamine receptor; above 1000 nM in assay [2]; above 1000 nM at D(3) dopamine receptor; above 1000 nM at D(2) dopamine receptor.
`CN1CCc2cc(N)c(O)cc2C(c2ccccc2)C1` (racemic): the Ki in assay [1] is above 1000 nM; at D(1A) dopamine receptor, 334 nM; in assay [2] it was above 1000 nM; on D(3) dopamine receptor, above 1000 nM; at D(2) dopamine receptor, above 1000 nM.
With `CN1CCc2cc(O)ccc2C(c2ccccc2)C1` (racemic), the Ki on D(1A) dopamine receptor, on D(3) dopamine receptor and on D(2) dopamine receptor was above 1000 nM in each case.
With `CN1CCc2cc(O)c(N)cc2C(c2ccccc2)C1` (racemic), the Ki in assay [1] was above 1000 nM; on D(1A) dopamine receptor it was 351 nM; in assay [2], above 1000 nM; at D(3) dopamine receptor it was above 1000 nM; on D(2) dopamine receptor, above 1000 nM.
For the molecule `CN1CCc2cc(NCc3ccccc3)c(O)cc2C(c2ccccc2)C1` (racemic), the Ki in assay [1] is 4.52 nM; at D(1A) dopamine receptor, 665 nM; in assay [2], above 1000 nM; on D(3) dopamine receptor, above 1000 nM; at D(2) dopamine receptor, above 1000 nM.
Take `CN1CCc2cc(NCc3cccc(Cl)c3)c(O)cc2C(c2ccccc2)C1` (racemic): the Ki is 10.3 nM in assay [1], 277 nM at D(1A) dopamine receptor, 479 nM in assay [2] and above 1000 nM on D(2) dopamine receptor.
The like results for `Cc1cccc(CNc2cc3c(cc2O)C(c2ccccc2)CN(C)CC3)c1` (racemic) were, in that order, 9.95 nM, 370 nM, above 1000 nM and above 1000 nM.
Take `Cc1ccccc1CNc1cc2c(cc1O)C(c1ccccc1)CN(C)CC2` (racemic): the Ki is 192 nM in assay [1], 292 nM on D(1A) dopamine receptor, above 1000 nM in assay [2] and above 1000 nM on D(2) dopamine receptor.
`Cc1ccc(CNc2cc3c(cc2O)C(c2ccccc2)CN(C)CC3)cc1` (racemic): the Ki is 862 nM in assay [1], 756 nM on D(1A) dopamine receptor, above 1000 nM in assay [2] and above 1000 nM at D(2) dopamine receptor.
Regarding `CC(=O)Nc1cc2c(cc1O)C(c1ccccc1)CN(C)CC2` (racemic), the Ki on D(1A) dopamine receptor and at D(2) dopamine receptor was above 1000 nM in each case.
As to `CN1CCc2cc(-n3cccc3)c(O)cc2C(c2ccccc2)C1` (racemic), the Ki at D(1A) dopamine receptor and on D(2) dopamine receptor was above 1000 nM each time.
For the molecule `Cc1ccc(-c2cc3c(cc2O)C(c2ccccc2)CN(C)CC3)cc1` (racemic), the Ki on D(1A) dopamine receptor, on D(3) dopamine receptor and at D(2) dopamine receptor was above 1000 nM each time.
For `Cc1cccc(-c2cc3c(cc2O)C(c2ccccc2)CN(C)CC3)c1` (racemic), the inhibition constant Ki in assay [1] was 163 nM; on D(1A) dopamine receptor, 216 nM; in assay [2] it was above 1000 nM; on D(3) dopamine receptor, above 1000 nM; on D(2) dopamine receptor it was above 1000 nM.
As for `Cc1ccccc1-c1cc2c(cc1O)C(c1ccccc1)CN(C)CC2` (racemic), the results for the inhibition constant Ki at D(1A) dopamine receptor and on D(2) dopamine receptor were 912 nM and above 1000 nM, respectively.
In the case of `CN1CCc2cc(-c3ccc4ccccc4c3)c(O)cc2C(c2ccccc2)C1` (racemic), the Ki at D(1A) dopamine receptor and on D(2) dopamine receptor was above 1000 nM throughout.
For `CN1CCc2cc(-c3ccc(O)cc3)c(O)cc2C(c2ccccc2)C1` (racemic), the inhibitory constant (Ki) in assay [1] is 826 nM; on D(1A) dopamine receptor it was 349 nM; in assay [2], above 1000 nM; at D(2) dopamine receptor, above 1000 nM.
On to `CN1CCc2cc(O)c(CO)cc2C(c2ccccc2)C1` (racemic), for which the Ki on D(1A) dopamine receptor, at D(3) dopamine receptor and at D(2) dopamine receptor was above 1000 nM each time.
As for `CN1CCc2cc(O)c(CN)cc2C(c2ccccc2)C1` (racemic), the inhibition constant Ki at D(1A) dopamine receptor, on D(3) dopamine receptor and at D(2) dopamine receptor was above 1000 nM throughout.
For the molecule `CN1CCc2cc(N)ccc2C(c2ccccc2)C1` (racemic), the Ki at D(1A) dopamine receptor, on D(3) dopamine receptor and on D(2) dopamine receptor was above 1000 nM each time.
For the molecule `CN1CCc2ccc(N)cc2C(c2ccccc2)C1` (racemic), the Ki is 583 nM on D(1A) dopamine receptor, above 1000 nM on D(3) dopamine receptor and above 1000 nM on D(2) dopamine receptor.
`CNc1ccc2c(c1)C(c1ccccc1)CN(C)CC2` (racemic): the inhibitory constant (Ki) at D(1A) dopamine receptor and at D(2) dopamine receptor was above 1000 nM in each case.
Turning to `CN1CCc2ccc(N(C)C)cc2C(c2ccccc2)C1` (racemic), the Ki at D(1A) dopamine receptor and on D(2) dopamine receptor was above 1000 nM each time.
For `CN1CCc2cc3oc(=O)[nH]c3cc2C(c2ccccc2)C1` (racemic), the inhibitory constant (Ki) on D(1A) dopamine receptor and at D(2) dopamine receptor was above 1000 nM throughout.
For the molecule `CN1CCc2cc3c(cc2C(c2ccccc2)C1)NC(=O)CO3` (racemic), the Ki at D(1A) dopamine receptor and on D(2) dopamine receptor was above 1000 nM each time.
For `CN1CCc2cc3ocnc3cc2C(c2ccccc2)C1` (racemic), the inhibitory constant (Ki) at D(1A) dopamine receptor and at D(2) dopamine receptor was above 1000 nM each time.
With `CN1CCN(c2nc3cc4c(cc3o2)CCN(C)CC4c2ccccc2)CC1` (racemic), the Ki at D(1A) dopamine receptor and on D(2) dopamine receptor was above 1000 nM each time.
As to `CCN(CC)c1cc2c(cc1O)C(c1ccccc1)CN(C)CC2` (racemic), the Ki on D(1A) dopamine receptor, at D(3) dopamine receptor and at D(2) dopamine receptor was above 1000 nM in each case.
